The campaign covered roughly 65,000 compounds. About 280 (0.43%) were called active.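 How the source made its calls: active means inhibition above the mean of all tested compounds plus 3 SD (cut at about 52% in these data); inactive means the rest.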 This excerpt belongs to a sample that is enriched for actives.
Each compound was assayed against Nuclear receptor ROR-alpha (Homo sapiens) (UniProt P35398) (assay: inhibitors of orphan receptor RORA, primary screen, cell-based, luminescence (AID 561)). Conditions: CHO-K1 Gal4-RORA LBD luciferase reporter, at 10 µM, hits give high values.
Procedure, shortened: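 Test system: CHO-K1 cells with Gal4-hRORA LBD fusion and pG5-luc reporter / Compound: single concentration per compound, 10 µM final / Schedule: 20 h compound treatment, 37 °C / Signal: luminescence from basal luciferase reporter expression / Read-out: % inhibition / Control set: mock-transfected cells as 100%, +RORA DMSO cells as 0% / Replicates: tested once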

Nuclear receptor ROR-alpha (Homo sapiens), sequence (P35398 whole entry, looked up, the tested form may be a part): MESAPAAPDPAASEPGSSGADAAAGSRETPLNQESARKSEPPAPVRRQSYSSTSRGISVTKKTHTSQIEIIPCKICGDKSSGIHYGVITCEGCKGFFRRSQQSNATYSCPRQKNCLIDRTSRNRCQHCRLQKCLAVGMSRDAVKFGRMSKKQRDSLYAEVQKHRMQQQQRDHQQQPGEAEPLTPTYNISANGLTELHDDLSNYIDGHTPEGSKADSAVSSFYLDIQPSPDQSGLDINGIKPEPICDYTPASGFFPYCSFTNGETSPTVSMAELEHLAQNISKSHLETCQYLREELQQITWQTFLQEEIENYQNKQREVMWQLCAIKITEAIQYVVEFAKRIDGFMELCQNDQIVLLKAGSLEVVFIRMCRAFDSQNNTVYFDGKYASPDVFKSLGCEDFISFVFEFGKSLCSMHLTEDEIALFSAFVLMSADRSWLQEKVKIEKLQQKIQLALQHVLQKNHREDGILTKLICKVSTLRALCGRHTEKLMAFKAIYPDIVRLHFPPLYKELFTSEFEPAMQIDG

| Compound | inhibition |
| --- | --- |
| O=C(O)C1OC(C(=O)O)C2C1C(F)(F)C2(F)F (stereo unspecified) | 1.7% (inactive) |
| CC1CCCN(Cc2nc3c(c(=O)n(C)c(=O)n3C)n2CC(=O)c2ccccc2)C1 (stereo unspecified) | -31.2% (inactive) |
| CC1(C)NC(=O)N(CCOc2cccc(Oc3ccccc3)c2)C1=O | -0.4% (inactive) |
| Fc1c(F)c(C(F)(F)F)c(F)c(F)c1N1CCN(c2ccc3nnc(C(F)(F)F)n3n2)CC1 | 6.9% (inactive) |
| COc1ccc(OCc2cccc(C(=O)N3CCCC3)c2)cc1 | -8.9% (inactive) |
| CS(=O)(=O)c1ccc2nc(NC(=O)C3C4C=CC(C4)C3C(=O)O)sc2c1 (stereo unspecified) | 0.6% (inactive) |
| COC(=O)c1ccc(NC(=O)c2ccco2)cc1 | -77.4% (inactive) |
| O=C(NCc1ccc2c(c1)OCO2)c1ccc2c(c1)C(=O)N(CC1CCCO1)C2=O (stereo unspecified) | 4.9% (inactive) |
| O=C(Nc1c(C(=O)N2CCCCC2)cnn1-c1ccccc1)c1ccco1 | -6.7% (inactive) |
| Cc1ccccc1OCC(=O)Nc1ccc(N2CCN(C(=O)C(C)C)CC2)c(Cl)c1 | 52% (active) |
| CCCOc1ccccc1C(=O)NCCCC(=O)O | 16.7% (inactive) |
| COc1ccc(OC)c(NC(=O)Cn2c(=O)oc3ccccc32)c1 | -7.4% (inactive) |
| CC(C)C[C@H](NC(=O)Nc1cccc(C(F)(F)F)c1)C(=O)O | 11.1% (inactive) |
| COc1ccc(-c2nn(-c3ccccc3)cc2C(=O)Nc2nc(CC(C)=O)ns2)cc1 | -0.5% (inactive) |
| CC1CCC(NC(=O)c2ccc(N3CCCC3=O)cc2)CC1 (stereo unspecified) | -61.7% (inactive) |
| COc1cc(C2C(C(=O)Nc3ccccc3OC)=C(C)Nc3ncnn32)ccc1O (stereo unspecified) | -9.5% (inactive) |
| CCOC(=O)CCCNC(=O)CN1C(=O)NC(CCc2ccccc2)C1=O (stereo unspecified) | -7.9% (inactive) |
| O=C(C1CCN(c2nnc(-n3cccc3)s2)CC1)N1CCc2ccccc2C1 | 8.1% (inactive) |
| COc1ccc(-n2c(SC)nc(O)cc2=O)cc1 | 8.5% (inactive) |
| COCCCN(C(=O)Cn1ncc2c(=O)oc3ccc(C)cc3c21)C(C)c1ccncc1 (stereo unspecified) | -5.6% (inactive) |
| CC(C)(C)c1ccc(C(=O)CSc2ncn[nH]2)cc1 | -54.2% (inactive) |
| Cc1nc2ccc(S(=O)(=O)NCC(=O)NCCN3CCCCC3C)cc2s1 (stereo unspecified) | 6.1% (inactive) |
| O=C(Nc1nc(-c2ccncc2)cs1)C1COc2ccccc2O1 (stereo unspecified) | -15.8% (inactive) |
| COc1ccc(C)c2sc(=NC(=O)c3ccc(C#N)cc3)n(C)c12 | -84.6% (inactive) |
| Cc1ccsc1C(=O)OCC(=O)c1cc(C)n(CC2CCCO2)c1C (stereo unspecified) | 85.1% (active) |
| COc1cc(-n2c(C)nc3cc(C(=O)NCc4ccco4)ccc32)cc(OC)c1OC | -5.4% (inactive) |

Reference: PubChem BioAssay AID561 (The Scripps Research Institute Molecular Screening Center, 2006)
